Consider 27 compounds from ChEMBL document CHEMBL2157912, “Pyrido[1,2-a]pyrimidin-4-ones as antiplasmodial falcipain-2 inhibitors” (Bioorg Med Chem, 2012).

SMILES strings stand for the structures.

For test [1], the system named is Plasmodium falciparum. The test is described as follows: Inhibition of recombinant Plasmodium falciparum falcipain 2 at 10 uM preincubated for 10 mins before addition of Z-Phe-Arg-AMC substrate by fluorescence spectrophotometry. The procedure, abridged:
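Soluble recombinant FP-2 (30 nM) preincubated with compound at 10 µM for 10 min at room temperature in 100 mM sodium acetate pH 5.5 with 10 mM DTT. Compound was diluted from DMSO stock. Z-Phe-Arg-AMC was then added (25 µM final), and fluorescence (ex 355/em 460 nm) was followed for 10 min at room temperature. % inhibition = [1 − Ftest/Fcontrol]×100; mean of three independent determinations.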

Test [2] is described as follows: Inhibition of recombinant Plasmodium falciparum falcipain 2 incubated with compound for 10 mins before addition of Z-Phe-Arg-AMC substrate by fluorescence spectrophotometry. The procedure, abridged:
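FP-2 (30 nM) was preincubated for 10 min at room temperature with a series of fixed compound concentrations (from DMSO stock) in 100 mM sodium acetate pH 5.5, 10 mM DTT. Z-Phe-Arg-AMC was added to 25 µM final and AMC fluorescence (355/460 nm) monitored 10 min. IC50 was determined only for compounds reaching ≥40% inhibition at 10 µM; values are means of three independent determinations.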

The subject of test [3] is Plasmodium falciparum. Nature of the test: Inhibition of recombinant Plasmodium falciparum falcipain 2 at 2 uM preincubated for 10 mins before addition of Z-Phe-Arg-AMC substrate by fluorescence spectrophotometry.

As to `Cc1ccn2c(=O)c(NC(=O)NCCN3CCOCC3)cnc2c1`, the inhibition in the test with Plasmodium falciparum [1] came out at 27%.

Regarding `O=C(Nc1cnc2ccccn2c1=O)OCc1ccccn1`, the inhibition in the test on Plasmodium falciparum [1] is 18%.

With `Cc1ccn2c(=O)c(C(=O)NCc3ccc(F)cc3)cnc2c1`, in the test on Plasmodium falciparum [1], the inhibition was found to be 6%.

Consider `Cc1ccn2c(=O)c(NC(=O)NCCc3cccs3)cnc2c1`, for which, in test [2], the IC50 came to 21 µM. In the test on Plasmodium falciparum [1], the inhibition was found to be 45%.

Consider `Cc1ccn2c(=O)c(NC(=O)N3CCN(c4ccccn4)CC3)cnc2c1`, for which the inhibition in the test on Plasmodium falciparum [1] stood at 37%.

`COCCNC(=O)Nc1cnc2ccccn2c1=O`: in the test with Plasmodium falciparum [1], the inhibition was 31%.

Turning to `COc1ccc(N2CCN(C(=O)Nc3cnc4cc(C)ccn4c3=O)CC2)cc1`, in test [2], the IC50 stood at 19 µM. For the same compound, in the test on Plasmodium falciparum [1], the inhibition stood at 46%.

Consider `O=C(NCCCN1CCOCC1)Nc1cnc2ccccn2c1=O`, for which the inhibition with Plasmodium falciparum [1] turned out to be 25%.

Regarding `CC(=O)NCCNC(=O)Nc1cnc2cc(C)ccn2c1=O`, the inhibition with Plasmodium falciparum [1] was 15%.

Consider `CC(C)C[C@H](NC(=O)[C@H]1O[C@@H]1C(=O)O)C(=O)NCCCCN=C(N)N` [E-64], for which, in test [2], the IC50 is 0.02 µM. The inhibition with Plasmodium falciparum [3] is 92%.

Turning to `O=C(NCCc1cccs1)Nc1cnc2ccccn2c1=O`, the IC50 in test [2] was found to be 14 µM. In addition, in the test with Plasmodium falciparum [1], the inhibition stood at 44%.

With `COc1ccc(N2CCN(C(=O)Nc3cnc4ccccn4c3=O)CC2)cc1`, the inhibition in the test on Plasmodium falciparum [1] came to 43%.

For `CC(=O)NCCNC(=O)Nc1cnc2ccccn2c1=O`, in test [2], the IC50 is 16 µM. In addition, in the test with Plasmodium falciparum [1], the inhibition was determined as 46%.

Turning to `Cc1ccn2c(=O)c(NC(=O)OCc3ccccc3)cnc2c1`, in the test with Plasmodium falciparum [1], the inhibition stood at 31%.

`COc1ccc(N2CCN(C(=O)Nc3cnc4ccc(Cl)cn4c3=O)CC2)cc1`: the inhibition in the test on Plasmodium falciparum [1] turned out to be 36%.

Consider `COCCNC(=O)Nc1cnc2cc(C)ccn2c1=O`, for which, in test [2], the IC50 came out at 6 µM. In addition, the inhibition in the test on Plasmodium falciparum [1] stood at 63%.

In the case of `O=C(NCc1ccc(Cl)cc1)Nc1cnc2ccccn2c1=O`, in the test with Plasmodium falciparum [1], the inhibition was determined as 39%.

Regarding `Cc1ccn2c(=O)c(NC(=O)OCc3ccccn3)cnc2c1`, the IC50 in test [2] is 18 µM. Further, the inhibition with Plasmodium falciparum [1] came to 42%.

Take `O=C(NCCc1cccs1)Nc1cnc2ccc(Cl)cn2c1=O`: in test [2], the IC50 came out at 23 µM. In addition, in the test on Plasmodium falciparum [1], the inhibition is 42%.

As for `O=C(Nc1cnc2ccccn2c1=O)OCc1ccccc1`, in the test with Plasmodium falciparum [1], the inhibition stood at 12%.

For the compound `Cc1ccn2c(=O)c(NC(=O)N3CCN(C(c4ccccc4)c4ccccc4)CC3)cnc2c1`, the inhibition in the test with Plasmodium falciparum [1] is 23%.

In the case of `O=C(Nc1cnc2ccc(Cl)cn2c1=O)N1CCN(c2ccccn2)CC1`, in test [2], the IC50 worked out at 12 µM. Further, the inhibition in the test on Plasmodium falciparum [1] turned out to be 41%.

Regarding `O=C(Nc1cnc2ccccn2c1=O)N1CCN(c2ccccn2)CC1`, in test [2], the IC50 was determined as 15 µM. Also, in the test with Plasmodium falciparum [1], the inhibition was 46%.

`COc1ccc(CNC(=O)Nc2cnc3ccccn3c2=O)cc1`: the inhibition in the test with Plasmodium falciparum [1] is 18%.

On to `O=C(NCCN1CCOCC1)Nc1cnc2ccc(Cl)cn2c1=O`, for which the IC50 in test [2] was 7 µM. The inhibition with Plasmodium falciparum [1] was 68%.

In the case of `O=C(NCc1ccc2c(c1)OCO2)c1cnc2ccccn2c1=O`, the inhibition with Plasmodium falciparum [1] was 7%.

As to `O=C(NCc1ccc2c(c1)OCO2)c1cnc2ccc(Cl)cn2c1=O`, the inhibition in the test on Plasmodium falciparum [1] turned out to be 24%.

Usually inhibition stands for how much of the control response was suppressed. Broadly, the IC50 is the midpoint of a concentration-inhibition curve.
